Measurements reported in paper PMC3825860 (Journal of Ginseng Research, 2013).

What was measured:
[1] = type: in vivo, human
Procedure, shortened: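 10 healthy male Korean volunteers, fasted from the night before until 1 PM, took 9 g extract orally with 100 mL water at 8 AM. Heparinised blood was drawn predose and at 4–14 h hourly, 24 and 36 h, and plasma was stored at -70℃. LC-MS/MS used a digoxin internal standard, an ODS column with methanol:water gradient, and 2–100 ng/mL plasma standards. Non-compartmental analysis used trapezoidal AUC, reported as mean±SD.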

[2] = oral ginseng powder, healthy men, some individual variation; cited from earlier work

Row | plasma concentration at 36 h after taking the extract ([1]; single oral 9 g Korean Red Ginseng extract, detected in 8 subjects) [ng/mL] | AUC(0-inf) ([1]; male, human, plasma, po) [ng·h/mL] | AUC(0-t) ([1]; male, human, plasma, po) [ng·h/mL] | half-life ([1]; male, human, plasma, po) [h] | Structure (SMILES) | time of detection after oral administration [2] [h]
1 | 0.90 ± 0.74 |  |  |  | CC(C)=CCC[C@](C)(O[C@@H]1O[C@H](CO)[C@@H](O)[C@H](O)[C@H]1O)[C@H]1CC[C@]2(C)[C@@H]1[C@H](O)C[C@@H]1[C@@]3(C)CC[C@H](O)C(C)(C)[C@@H]3CC[C@]12C [Compound K, 20-O-β-Ɗ-glucopyranosyl-20(S)-protopanaxadiol] | 8
2 |  | 308 ± 146 | 102 ± 51 | 58.5 ± 14.3 | CC(C)=CCC[C@](C)(O[C@@H]1O[C@H](CO[C@@H]2O[C@H](CO)[C@@H](O)[C@H](O)[C@H]2O)[C@@H](O)[C@H](O)[C@H]1O)[C@H]1CC[C@]2(C)[C@@H]1[C@H](O)C[C@@H]1[C@@]3(C)CC[C@H](O[C@@H]4O[C@H](CO)[C@@H](O)[C@H](O)[C@H]4O[C@@H]4O[C@H](CO)[C@@H](O)[C@H](O)[C@H]4O)C(C)(C)[C@@H]3CC[C@]12C [Ginsenoside Rb1, ginsenoside Rb1] | 
